Data published in ChEMBL document CHEMBL1122685, “Identification of an acridine photoaffinity probe for trypanocidal action” (1984).

Tests used:
Assay type in all cases: functional
[1] = tested on: Trypanosoma brucei; assay: Trypanocidal activity against Trypanosoma brucei, exposure of parasites to compound prior to injection into mice at 10 e-6 M concentration in dark conditions
How it was run: (§1)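 T. brucei EATRO 110 was separated from blood on DEAE-cellulose and washed in Tris-saline-glucose (TSG). Parasites at 5×10^6/mL in TSG were gently rotated 10 min with drug at the final concentration, kept dark under a red safelight until injection. Swiss mice, five per group, received 5×10^5 parasites ip in 0.1 mL. Read-out was mean days survival ±SD over 30 days, against untreated-parasite controls.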

[2] = tested on: Trypanosoma brucei; assay: Trypanocidal activity against Trypanosoma brucei, exposure of parasites to compound prior to injection into mice at 10 e-5 M concentration in dark conditions; how it was run: as §1
[3] = tested on: Trypanosoma brucei; assay: Compound is evaluated for trypanocidal activity against Trypanosoma brucei, by exposing the parasites directly to compound prior to injection to mice at 10 e-7 M concentration in dark; how it was run: as §1
[4] = tested on: Trypanosoma brucei; assay: Compound is evaluated for trypanocidal activity against Trypanosoma brucei, by exposing the parasites directly to compound prior to injection to mice at 10 E-7 M concentration in presence of light
How it was run: (§2)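 DEAE-purified T. brucei EATRO 110 at 5×10^6/mL in TSG was mixed with drug at the final concentration by gentle rotation for 10 min. Samples were light-activated for 10 min under a 30W fluorescent lamp 4 cm above. 5×10^5 treated parasites in 0.1 mL were injected ip into Swiss mice, five per group. Survival was scored daily for 30 days and reported as mean days ±SD, with untreated controls.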

[5] = tested on: Trypanosoma brucei; assay: Compound is evaluated for trypanocidal activity against Trypanosoma brucei, by exposing the parasites directly to compound prior to injection to mice at 10 E-6 M concentration in presence of light; how it was run: as §2
[6] = tested on: Trypanosoma brucei; assay: Compound is evaluated for trypanocidal activity against Trypanosoma brucei, by exposing the parasites directly to compound prior to injection to mice at 10 E-4 M concentration in dark conditions; how it was run: as §1
[7] = tested on: Trypanosoma brucei; assay: Compound is evaluated for trypanocidal activity against Trypanosoma brucei, by exposing the parasites directly to compound prior to injection to mice at 10 E-6 M concentration (pre) in presence of light.
How it was run: (§3)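 Compound was irradiated 1 h before contact with T. brucei EATRO 110 (5×10^6/mL in TSG, final drug concentration). After 10 min gentle rotation, the mixture was irradiated again for 10 min under a 30W fluorescent lamp at 4 cm. 5×10^5 parasites in 0.1 mL were given ip to five Swiss mice per group. Read-out was mean days survival ±SD over 30 days, with untreated controls.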

[8] = tested on: Trypanosoma brucei; assay: Compound is evaluated for trypanocidal activity against Trypanosoma brucei, by exposing the parasites directly to compound prior to injection to mice at 10 E-6 M concentration (pre) in dark conditions
How it was run: (§4)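 Drug was preirradiated 1 h with visible light, then added at the final concentration to T. brucei EATRO 110 (5×10^6/mL in TSG) and rotated 10 min. The parasites were then kept dark with a red safelight. Swiss mice, five per group, were injected ip with 0.1 mL holding 5×10^5 parasites. Mean days survival ±SD was scored over 30 days against untreated-parasite controls.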

[9] = tested on: Trypanosoma brucei; assay: Compound is evaluated for trypanocidal activity against Trypanosoma brucei, by exposing the parasites directly to compound prior to injection to mice at 10 E-7 M concentration in dark conditions; how it was run: as §1
[10] = tested on: Trypanosoma brucei; assay: Compound is evaluated for trypanocidal activity against Trypanosoma brucei, by exposing the parasites directly to compound prior to injection to mice at 10 E-6 M concentration in dark conditions; how it was run: as §1
[11] = tested on: Trypanosoma brucei; assay: Compound is evaluated for trypanocidal activity against Trypanosoma brucei, by exposing the parasites directly to compound prior to injection to mice at 10 E-4 M concentration in presence of light; how it was run: as §2
[12] = tested on: Trypanosoma brucei; assay: Compound is evaluated for trypanocidal activity against Trypanosoma brucei, by exposing the parasites directly to compound prior to injection to mice at 10 E-5 M concentration in dark conditions; how it was run: as §1
[13] = tested on: Trypanosoma brucei; assay: Compound is evaluated for trypanocidal activity against Trypanosoma brucei, by exposing the parasites directly to compound prior to injection to mice at 10 E-5 M concentration in presence of lightin; how it was run: as §2
[14] = tested on: Trypanosoma brucei; assay: Compound is evaluated for trypanocidal activity against Trypanosoma brucei, by exposing the parasites directly to compound prior to injection to mice at 10 E-5 M concentration in presence of light; how it was run: as §2
[15] = tested on: Trypanosoma brucei; assay: Compound is evaluated for trypanocidal activity against Trypanosoma brucei, by exposing the parasites directly to compound prior to injection to mice at 10 E-5 M concentration (pre) in presence of light; how it was run: as §3
[16] = tested on: Trypanosoma brucei; assay: Compound is evaluated for trypanocidal activity against Trypanosoma brucei, by exposing the parasites directly to compound prior to injection to mice at 10 E-5 M concentration (pre) in dark conditions; how it was run: as §4

SMILES	Activity [1]	Activity [2]	Activity [3]	Activity [4]	Activity [5]	Activity [6]	Activity [7]	Activity [8]	Activity [9]	Activity [10]	Activity [11]	Activity [12]	Activity [13]	Activity [14]	Activity [15]	Activity [16]
N=C(N)c1ccc(/N=N/Nc2ccc(C(=N)N)cc2)cc1 [DIMINAZENE]	10.8	19.2	5	–	–	–	–	–	–	–	–	–	–	–	–	–
Nc1ccc2cc3ccc(N)cc3nc2c1 [PROFLAVINE]	–	–	–	8.1	30	30	20.6	7.2	6.3	5.5	30	12	30	–	–	–
Nc1ccc2cc3ccccc3nc2c1	–	–	–	–	5.7	6.9	–	–	–	4.9	30	6.6	–	30	30	6.7
